By IC50 is commonly meant the concentration that inhibits the measured activity by half. Read a high IC50 as a need for much substance. The term logP denotes a log measure of how a compound divides between an organic and an aqueous phase.

The source of these data is ChEMBL document CHEMBL2029291, “Synthesis and structure-activity relationships of new quinolone-type molecules against Trypanosoma brucei” (J Med Chem, 2012).

Where a name gives a salt, the structure may show the parent alone. Active and inactive are the calls of the source. No cut-off for these calls is given here.

Data set [1] has as its system Trypanosoma brucei brucei. Description: Antitrypanosomal activity against Trypanosoma brucei brucei TC221 […] after 48 hrs by alamar blue assay. In kind it is functional, organism-based. Conditions: for IC50: TC221, 48 h. The gist of the method:
(§1)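 Trypomastigote T. b. brucei TC 221 grown in Baltz medium, seeded at 10⁴ per mL and exposed to graded compound concentrations (dissolved in DMSO or 0.1 M NaOH). Incubated at 37 °C, 5% CO₂ for 72 h, with a reading also taken at 48 h. AlamarBlue absorbance read at 550/630 nm. IC50 by linear interpolation; duplicate tests, mean and SD.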

Data set [2] concerns Trypanosoma brucei brucei. Description: Antitrypanosomal activity against Trypanosoma brucei brucei TC221 […] after 72 hrs by alamar blue assay. It counts as functional, organism-based. Conditions: for IC50: TC221, 72 h. The gist of the method:
as §1
On the technique in general: The colour change of resazurin is a common sign of viable cells or microbes.

The nature of data set [3]: Cytotoxicity against mouse J774.1 cells after 48 hrs by alamar blue assay. In kind it is cell-based. The settings on record: J774.1, 48 h. Summed up: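 J774.1 macrophages kept in complete Click RPMI, detached by scraping, PBS-washed, suspended at 2 × 10⁶ cells/mL and plated in phenol-red-free RPMI with or without compound. AlamarBlue added and absorbance read 24 and 48 h later. Compound-free wells taken as 100% growth. Effects of cell density, incubation time and DMSO level were controlled. Tested in duplicate.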

Data set [4] is described as follows: Selectivity index, ratio of IC50 for mouse J774.1 cells to IC50 for Trypanosoma brucei brucei TC221. In kind it is toxicity. Conditions: read-out: Ratio IC50.
The nature of data set [5]: Lipophilicity, log P of the compound by RP-HPLC analysis. In kind it is physicochemical. The settings on record: read-out: logP. The gist of the method: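 LogP by RP-HPLC on a C18 Inertsil ODS-2 column. Mobile phase was methanol/10 mM phosphate buffer pH 7.4 (70:30) at 1.5 mL/min. Samples were at 4 μg/mL, detected at 254.4 nm, and run in duplicate. Capacity ratio was calculated as k′ = (tr − to)/to.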

Take `CCCCn1cc(C(=O)O)c(=O)c2cc(F)c(N3CCC(C(N)=O)CC3)cc21`: the IC50 is more than 40 µM in data set [1], more than 40 µM in data set [2] and more than 100 µM in data set [3]. Also, the selectivity ratio in data set [4] is more than 2.5.
For the compound `CCOC(=O)c1cnc2cc(C(F)(F)F)ccc2c1O`, the outcome in data set [1] and in data set [2] was inactive.
For the compound `CCCCn1cc(C(=O)O)c(=O)c2cc(F)c(N3CCCCC3)cc21`, the values for the 50% inhibitory concentration (IC50) in data set [1], in data set [2] and in data set [3] were 14.6 µM, 18.1 µM and 93 µM, respectively. In addition, the selectivity ratio in data set [4] turned out to be 6.39.
Regarding `CCCCn1cc(C(=O)O)c(=O)c2cc(F)c(N(C)C)cc21`, the IC50 was more than 40 µM in data set [1], more than 40 µM in data set [2] and more than 100 µM in data set [3]. Further, the selectivity ratio in data set [4] was more than 2.5.
Take `CCCCn1cc(C(=O)NCc2ccccc2)c(=O)c2cc(F)c(N3CCC(C(N)=O)CC3)cc21`: the logP in data set [5] was determined as 2.4. For the same compound, the values for the IC50 in data set [1], in data set [2] and in data set [3] were 1.09 µM, 1.98 µM and 47 µM, respectively. In data set [4], the selectivity ratio is 43.1.
For `CCCCn1cc(C(=O)O)c(=O)c2cc(F)c(N(C)Cc3ccccc3)cc21`, the IC50 in data set [1] is 17.2 µM; in data set [2] it was 23 µM; in data set [3] it was 43.2 µM. Also, the selectivity ratio in data set [4] came to 2.51.
Regarding `CCCCn1cc(C(=O)NCc2ccccc2)c(=O)c2cc(F)c(N(C)C)cc21`, the logP in data set [5] came out at 2.4. The 50% inhibitory concentration (IC50) was 0.68 µM in data set [1], 0.92 µM in data set [2] and more than 100 µM in data set [3]. Further, the selectivity ratio in data set [4] is more than 147.
In turn, `NCCCC(N)(C(=O)O)C(F)F` (stereo not drawn) [EFLORNITHINE HYDROCHLORIDE] came in with an IC50 in data set [1] of 22.9 µM.
With `CCn1cc(C(=O)Nc2ccc(Cl)c(F)c2)c(=O)c2ccc(C(F)(F)F)cc21`, the results for the IC50 in data set [1], in data set [2] and in data set [3] were more than 40 µM, more than 40 µM and more than 100 µM, respectively. Besides, in data set [4], the selectivity ratio was more than 2.5.
`CCCCn1cc(C(=O)NCc2ccccc2)c(=O)c2cc(F)c(N(C)Cc3ccccc3)cc21`: the IC50 stood at 5.4 µM in data set [1], 10.8 µM in data set [2] and 86 µM in data set [3]. For the same compound, the selectivity ratio in data set [4] was 15.9.
Consider `CCCCn1cc(C(=O)NCc2ccc([N+](=O)[O-])cc2)c(=O)c2cc(F)c(N3CCC(C(N)=O)CC3)cc21`, for which, in data set [5], the logP came out at 2.4. For the same compound, the IC50 is 0.54 µM in data set [1], 0.58 µM in data set [2] and more than 100 µM in data set [3]. In data set [4], the selectivity ratio is more than 185.
For `CCCn1cc(C(=O)NCc2ccccc2)c(=O)c2cc(F)c(N3CCC(C(N)=O)CC3)cc21`, in that order: 2.4, 0.75 µM, 1.25 µM, 43.7 µM and 58.3.
Regarding `CCCCn1cc(C(=O)O)c(=O)c2cc(F)c(Cl)cc21`, the half-maximal inhibitory concentration (IC50) in data set [1] was more than 40 µM; in data set [2], more than 40 µM; in data set [3], more than 100 µM. In data set [4], the selectivity ratio is more than 2.5.
With `CCCCn1cc(C(=O)NCc2ccco2)c(=O)c2cc(F)c(N3CCC(C(N)=O)CC3)cc21`, the logP in data set [5] stood at 2.4. The values for the IC50 in data set [1], in data set [2] and in data set [3] were 1.03 µM, 1.84 µM and 41.4 µM, respectively. Besides, the selectivity ratio in data set [4] is 40.2.
In the case of `CCn1cc(C(=O)NCc2ccc(OC)cc2)c(=O)c2ccc(C(F)(F)F)cc21`, the IC50 in data set [1] was 7.31 µM; in data set [2], 6.37 µM; in data set [3], more than 100 µM. For the same compound, the selectivity ratio in data set [4] is more than 13.7.
`CCOC(=O)c1c[nH]c2cc(Cl)c(F)cc2c1=O`: the outcome in data set [1] and in data set [2] was inactive.
In turn, `Cc1ccc(C(=O)Nc2ccc(S(=O)(=O)O)c3cc(S(=O)(=O)O)cc(S(=O)(=O)O)c23)cc1NC(=O)c1cccc(NC(=O)Nc2cccc(C(=O)Nc3cc(C(=O)Nc4ccc(S(=O)(=O)O)c5cc(S(=O)(=O)O)cc(S(=O)(=O)O)c45)ccc3C)c2)c1` [SURAMIN HEXASODIUM] showed an IC50 in data set [1] of 0.31 µM.
On to `NC(=O)C1CCN(c2cc3c(cc2F)c(=O)c(C(=O)O)cn3C2CC2)CC1`, for which the figures for the concentration for half-maximal inhibition (IC50) in data set [1], in data set [2] and in data set [3] were more than 40 µM, more than 40 µM and more than 100 µM, respectively. Moreover, the selectivity ratio in data set [4] is more than 2.5.
As to `CCn1cc(C(=O)O)c(=O)c2ccc(C(F)(F)F)cc21`, the figures for the IC50 in data set [1], in data set [2] and in data set [3] were more than 40 µM, more than 40 µM and more than 100 µM, respectively. Besides, in data set [4], the selectivity ratio is more than 2.5.
As for `CCCCn1cc(C(=O)NCc2ccc(O)cc2)c(=O)c2cc(F)c(N3CCC(C(N)=O)CC3)cc21`, the results for the concentration for half-maximal inhibition (IC50) in data set [1], in data set [2] and in data set [3] were 3.09 µM, 5.12 µM and 41.6 µM, respectively. In addition, the selectivity ratio in data set [4] was determined as 13.5.
In the case of `CCCCn1cc(C(=O)NCc2ccccc2)c(=O)c2cc(F)c(-c3ccccc3)cc21`, the values for the IC50 in data set [1], in data set [2] and in data set [3] were more than 40 µM, more than 40 µM and more than 100 µM, respectively. The selectivity ratio in data set [4] is more than 2.5.
Regarding `CCCCn1cc(C(=O)NCc2ccccc2)c(=O)c2cc(F)c(N3CCCCC3)cc21`, the lipophilicity (logP) in data set [5] stood at 2.4. Also, the IC50 in data set [1] worked out at 0.67 µM; in data set [2], 1.04 µM; in data set [3], 47.8 µM. Moreover, the selectivity ratio in data set [4] was 71.3.
Regarding `Nc1nc(N)nc(Nc2ccc([As]3SCC(CO)S3)cc2)n1` (stereo not drawn) [MELARSOPROL], in data set [1], the IC50 was 0.0026 µM.
Consider `CCCCn1cc(C(=O)NCc2ccc(OC)c([N+](=O)[O-])c2)c(=O)c2cc(F)c(N3CCC(C(N)=O)CC3)cc21`, for which the concentration for half-maximal inhibition (IC50) is 3.07 µM in data set [1], 4.14 µM in data set [2] and more than 100 µM in data set [3]. Besides, in data set [4], the selectivity ratio was more than 32.6.
In data set [1], `N=C(N)c1ccc(OCCCCCOc2ccc(C(=N)N)cc2)cc1` [PENTAMIDINE ISETHIONATE] had a 50% inhibitory concentration (IC50) of 0.0029 µM.
For the compound `NC(=O)C1CCN(c2cc3c(cc2F)c(=O)c(C(=O)NCc2ccco2)cn3C2CC2)CC1`, the IC50 is 8.89 µM in data set [1], 12.1 µM in data set [2] and more than 100 µM in data set [3]. Moreover, the selectivity ratio in data set [4] was more than 11.2.
For `CCCCn1cc(C(=O)O)c(=O)c2cc(F)c(N3CCOCC3)cc21`, the half-maximal inhibitory concentration (IC50) was 19.2 µM in data set [1], 22.2 µM in data set [2] and more than 100 µM in data set [3]. In data set [4], the selectivity ratio is more than 5.21.
As to `CCCn1cc(C(=O)NCc2ccco2)c(=O)c2cc(F)c(N3CCC(C(N)=O)CC3)cc21`, the values for the IC50 in data set [1], in data set [2] and in data set [3] were 4.6 µM, 4.84 µM and 56.9 µM, respectively. Moreover, the selectivity ratio in data set [4] worked out at 12.4.
Regarding `CCCn1cc(C(=O)O)c(=O)c2cc(F)c(N3CCC(C(N)=O)CC3)cc21`, the IC50 is more than 40 µM in data set [1], more than 40 µM in data set [2] and more than 100 µM in data set [3]. The selectivity ratio in data set [4] is more than 2.5.
On to `CCCn1cc(C(=O)O)c(=O)c2cc(F)c(Cl)cc21`, for which the IC50 in data set [1] is more than 40 µM; in data set [2], more than 40 µM; in data set [3] it was more than 100 µM. For the same compound, the selectivity ratio in data set [4] is more than 2.5.
As to `CCCn1cc(C(=O)NCc2ccc(OC)cc2)c(=O)c2cc(F)c(N3CCC(C(N)=O)CC3)cc21`, the IC50 was determined as 2.28 µM in data set [1], 3.12 µM in data set [2] and 41.4 µM in data set [3]. Further, the selectivity ratio in data set [4] is 18.2.
For the compound `COc1ccc(CNC(=O)c2cn(C3CC3)c3cc(N4CCC(C(N)=O)CC4)c(F)cc3c2=O)cc1`, the concentration for half-maximal inhibition (IC50) is 2.75 µM in data set [1], 2.56 µM in data set [2] and more than 100 µM in data set [3]. Further, the selectivity ratio in data set [4] is more than 36.4.
